Data taken from ChEMBL document CHEMBL2062507, “Myxobacteria versus sponge-derived alkaloids: the bengamide family identified as potent immune modulating agents by scrutiny of LC-MS/ELSD libraries” (Bioorg Med Chem, 2012).
Active and inactive are the calls of the source. The calls are words filed in the database; no cut-off is given here.

How the values were obtained:
RAW264.7 [1] = test: Cytotoxicity against mouse RAW264.7 cells after 18 hrs by MTT assay; assay type: cell-based; settings: RAW264.7, 18 h
HCT-116 = test: Cytotoxicity against human HCT116 cells after 48 hrs by SRB assay; assay type: functional, cell-based; settings: HCT-116, 48 h
[2] = Inhibition of LPS-stimulated NFkappaB activation transfected in mouse RAW264.7 cells after 18 hrs by luciferase reporter gene assay; settings: RAW264.7, 18 h
RAW264.7 [3] = test: Inhibition of LPS-stimulated NFkappaB activation transfected in mouse RAW264.7 cells at 0.01 to 10 uM after 4 hrs by measuring IKappaBalpha phosphorylation by Western blot analysis; assay type: cell-based
Summary of the method: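 RAW264.7 cells grown near confluent in 6-well plates and given increasing compound concentrations with LPS for 4 h at 37 °C. Lysed in SDS loading buffer, run on 4–15% SDS-PAGE gels and blotted. Probed with anti-phospho-IκB and anti-IκB (1:1000), then HRP secondary. Detected by chemiluminescence on film, β-actin as loading control.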

RAW264.7 [4] = test: Antiinflammatory activity in mouse RAW264.7 cells assessed as inhibition of LPS-stimulated nitric oxide production up to 10 uM after 30 mins by Greiss method; assay type: functional, cell-based
Summary of the method: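 RAW264.7 cells grown 24 h in RPMI1640 in 96-well plates, then given fresh medium with compound and E. coli 055:B5 LPS. Supernatant mixed with Griess reagent (sulfanilamide, N-1-naphthylethylenediamine, H3PO4) for 30 min at room temperature in the dark. Absorbance read at 530 nm and converted to nitrite using a sodium nitrite standard curve.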

RAW264.7 [5] = test: Antiinflammatory activity in mouse RAW264.7 cells assessed as inhibition of LPS-stimulated iNOS expression up to 10 uM by quantitative RT-PCR analysis; assay type: functional, cell-based
Summary of the method: (§1)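 LPS (100 ng/mL)-stimulated RAW264.7 cells co-treated with compound at 0.01–10 μM. Total RNA (0.5 μg) DNase I-treated, reverse transcribed, cDNAs pooled per condition, SYBR Green real-time PCR array. mRNA normalised to GAPDH. Three independent experiments, one-way ANOVA, p<0.05 taken as significant.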

RAW264.7 [6] = test: Antiinflammatory activity in mouse RAW264.7 cells assessed as inhibition of LPS-stimulated TNFalpha expression up to 10 uM by quantitative RT-PCR analysis; assay type: functional, cell-based; summary of the method: as §1
RAW264.7 [7] = test: Antiinflammatory activity in mouse RAW264.7 cells assessed as inhibition of LPS-stimulated IL-6 expression up to 10 uM by quantitative RT-PCR analysis; assay type: functional, cell-based; summary of the method: as §1
RAW264.7 [8] = test: Antiinflammatory activity in mouse RAW264.7 cells assessed as inhibition of LPS-stimulated MCP1 expression up to 10 uM by quantitative RT-PCR analysis; assay type: functional, cell-based; summary of the method: as §1

SMILES	IC50 (RAW264.7 [1]) [µM]	IC50 (HCT-116) [µM]	IC50 [2] [µM]	inhibition (RAW264.7 [3])	Activity (RAW264.7 [4])	Activity (RAW264.7 [5])	Activity (RAW264.7 [6])	IC50 (RAW264.7 [6]) [µM]	Activity (RAW264.7 [7])	IC50 (RAW264.7 [7]) [µM]	Activity (RAW264.7 [8])	IC50 (RAW264.7 [8]) [µM]
CO[C@@H](C(=O)N[C@H]1CC[C@@H](OC(=O)C2CCCCC2)CN(C)C1=O)[C@H](O)[C@@H](O)[C@H](O)/C=C/C(C)(C)C	> 50	0.04	0.5	–	–	–	–	–	–	–	–	–
CCC(C)/C=C/[C@@H](O)[C@H](O)[C@@H](O)[C@@H](OC)C(=O)N[C@H]1CCCCNC1=O (mixture of isomers)	> 50	1.1	2	–	–	–	–	–	–	–	–	–
CCC(C)/C=C/[C@@H](O)[C@H](O)[C@@H](O)[C@@H](OC)C(=O)N[C@H]1CCCCN(C)C1=O (mixture of isomers)	> 50	1.5	2	–	–	–	–	–	–	–	–	–
CCCCCCCCCCCCCC(=O)O[C@H]1CC[C@H](NC(=O)[C@H](OC)[C@H](O)[C@@H](O)[C@H](O)/C=C/C(C)C)C(=O)NC1 [BENGAMIDE A]	> 50	0.018	0.075	Active	inactive	inactive	Dose-dependent effect	0.5	Dose-dependent effect	1	Dose-dependent effect	0.5
CCCCCCCCCCCCCC(=O)O[C@H]1CC[C@H](NC(=O)[C@H](OC)[C@H](O)[C@@H](O)[C@H](O)/C=C/C(C)C)C(=O)N(C)C1 [BENGAMIDE B]	> 50	0.002	0.085	Active	inactive	inactive	Dose-dependent effect	0.5	Dose-dependent effect	0.5	Dose-dependent effect	0.5
CO[C@@H](C(=O)N[C@H]1CCCCNC1=O)[C@H](O)[C@@H](O)[C@H](O)/C=C/C(C)C [BENGAMIDE E]	> 50	0.06	7.5	Active	–	–	–	–	–	–	–	–
CCCCCCCCCCCCCC(=O)O[C@H](/C=C/C(C)C)[C@H](O)[C@@H](O)[C@@H](OC)C(=O)N[C@H]1CCCCNC1=O [BENGAMIDE P]	–	0.73	–	–	–	–	–	–	–	–	–	–
CC1=C(O)C(=O)C=C2C1=CC=C1[C@@]2(C)CC[C@@]2(C)[C@@H]3C[C@](C)(C(=O)O)CC[C@]3(C)CC[C@]12C [CELASTROL]	> 50	–	0.2	–	–	–	–	–	–	–	–	–
